Laboratory results taken from ChEMBL document CHEMBL1155646, “Kinmoonosides A-C, three new cytotoxic saponins from the fruits of Acacia concinna, a medicinal plant collected in myanmar” (2000).

What follows are compounds tested on HT-1080 (assay: Cytotoxicity against human HT1080 cells by 3-(4,5-dimethylthiazol-2-yl)-[…] bromide assay). Settings: read-out: ED50 (the source's name).
Assay type: functional
Summary of the method: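 Human HT-1080 fibrosarcoma cells were tested in a standard tetrazolium (MTT) viability assay following an earlier published protocol. Potency was reported as ED50, given in µg/mL and also converted to µM.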
In the case of `C=CC(C)(CC/C=C(\C)C(=O)O)O[C@@H]1O[C@H](C)[C@@H](O)[C@H](O)[C@H]1O` (mixture of isomers), the EC50 is reported as over 100 µg/mL. Work on `O=c1[nH]cc(F)c(=O)[nH]1` [FLUOROURACIL] yielded an EC50 of 8000 nM. `CC1(C)C[C@H]2C3=CC[C@@H]4[C@@]5(C)CC[C@H](O[C@@H]6O[C@H](CO[C@@H]7OC[C@H](O)[C@H](O)[C@H]7O)[C@@H](O)[C@H](O)[C@H]6O[C@@H]6O[C@H](CO)[C@@H](O)[C@H](O)[C@H]6O)C(C)(C)[C@@H]5CC[C@@]4(C)[C@]3(C)C[C@@H](O)[C@@]2(C(=O)O)C[C@@H]1O` was tested, and the EC50 was over 100 µg/mL. Compound `C=CC1(C)CCC(C(CO)C(=O)O)O1` (centres undefined) has an EC50 of over 100 µg/mL. Compound `C[C@H]1O[C@@H](OC[C@H]2O[C@@H](O[C@H]3CC[C@]4(C)[C@H]5CC=C6[C@@H]7CC(C)(C)[C@@H](O)C[C@]7(C(=O)O)[C@H](O)C[C@@]6(C)[C@]5(C)CC[C@H]4C3(C)C)[C@H](O[C@@H]3O[C@H](CO)[C@@H](O)[C@H](O)[C@H]3O)[C@@H](O)[C@@H]2O)[C@H](O[C@@H]2OC[C@@H](O)[C@H](O)[C@H]2O)[C@@H](O)[C@H]1O` has an EC50 of over 100 µg/mL. Work on `CC(=O)N[C@H]1[C@H](O[C@H]2CC[C@]3(C)[C@H]4CC=C5[C@@H]6CC(C)(C)[C@@H](O)C[C@]6(C(=O)O)[C@H](O)C[C@@]5(C)[C@]4(C)CC[C@H]3C2(C)C)O[C@H](CO[C@@H]2OC[C@H](O)[C@H](O)[C@H]2O)[C@@H](O)[C@@H]1O` yielded an EC50 of over 100 µg/mL. For `CC1(C)C[C@H]2C3=CC[C@@H]4[C@@]5(C)CC[C@H](O[C@@H]6O[C@H](CO[C@@H]7OC[C@H](O)[C@H](O)[C@H]7O[C@@H]7OC[C@@H](O)[C@H](O)[C@H]7O)[C@@H](O)[C@H](O)[C@H]6O[C@@H]6O[C@H](CO)[C@@H](O)[C@H](O)[C@H]6O)C(C)(C)[C@@H]5CC[C@@]4(C)[C@]3(C)C[C@@H](O)[C@@]23C[C@@H]1OC3=O`, the EC50 was over 100 µg/mL. `C=CC(C)(O)CC/C=C(\CO)C(=O)O[C@H]1[C@H](O)[C@@H](O)C(O)O[C@@H]1C` (some centres undefined) gave an EC50 of over 100 µg/mL. In the case of `C=CC(C)(O)CC/C=C(\CO)C(=O)O[C@H]1[C@H](O)[C@@H](O)[C@H](O[C@@](C)(C=C)CC/C=C(\CO)C(=O)O[C@H]2C[C@]3(C(=O)O[C@@H]4O[C@H](CO)[C@@H](O)[C@H](O)[C@H]4O[C@@H]4O[C@@H](C)[C@H](O[C@H]5O[C@@H](CO)[C@H](O)[C@H]5O)[C@@H](O[C@@H]5O[C@H](CO)[C@@H](O)[C@H](O)[C@H]5O)[C@H]4O)[C@H](O)C[C@]4(C)C(=CC[C@@H]5[C@@]6(C)CC[C@H](O[C@@H]7O[C@H](CO[C@@H]8OC[C@H](O)[C@H](O)[C@H]8O)[C@@H](O)[C@H](O)[C@H]7O[C@@H]7O[C@H](CO)[C@@H](O)[C@H](O)[C@H]7O)C(C)(C)[C@@H]6CC[C@]54C)[C@@H]3CC2(C)C)O[C@@H]1C` (some centres undefined) [KINMOONOSIDES A], the EC50 is reported as 700 nM. `C=CC(C)(O)CC/C=C(\CO)C(=O)O[C@H]1[C@H](O)[C@@H](O)[C@H](O[C@](C)(C=C)CC/C=C(\CO)C(=O)O[C@H]2C[C@]3(C(=O)O[C@@H]4O[C@H](CO)[C@@H](O)[C@H](O)[C@H]4O[C@@H]4O[C@@H](C)[C@H](O[C@H]5O[C@@H](CO)[C@H](O)[C@H]5O)[C@@H](O[C@@H]5O[C@H](CO)[C@@H](O)[C@H](O)[C@H]5O)[C@H]4O)[C@H](O)C[C@]4(C)C(=CC[C@@H]5[C@@]6(C)CC[C@H](O[C@@H]7O[C@H](CO[C@@H]8OC[C@H](O)[C@H](O)[C@H]8O)[C@@H](O)[C@H](O)[C@H]7O[C@@H]7O[C@H](CO)[C@@H](O)[C@H](O)[C@H]7O)C(C)(C)[C@@H]6CC[C@]54C)[C@@H]3CC2(C)C)O[C@@H]1C` (some centres undefined) [KINMOONOSIDE B] was tested, and the EC50 was 910 nM. `C=CC(C)(CC/C=C(\CO)C(=O)O)O[C@@H]1O[C@H](C)[C@@H](O)[C@H](O)[C@H]1O` (some centres undefined) showed an EC50 of over 100 µg/mL. For `CC(=O)N[C@H]1[C@H](O[C@H]2CC[C@]3(C)[C@H]4CC=C5[C@@H]6CC(C)(C)[C@@H](O)C[C@]6(C(=O)O)[C@H](O)C[C@@]5(C)[C@]4(C)CC[C@H]3C2(C)C)O[C@H](CO[C@@H]2OC[C@H](O)[C@H](O)[C@H]2O[C@@H]2OC[C@@H](O)[C@H](O)[C@H]2O)[C@@H](O)[C@@H]1O` [PROSAPOGENIN 2], the EC50 was over 100 µg/mL. With `C=CC(C)(O)CC/C=C(\C)C(=O)O` (centres undefined) [MENTHIAFOLIC ACID] the EC50 was over 100 µg/mL. `C=CC(C)(O)CC/C=C(\CO)C(=O)O[C@H]1C[C@]2(C(=O)O[C@@H]3O[C@H](CO)[C@@H](O)[C@H](O)[C@H]3O[C@@H]3O[C@@H](C)[C@H](O[C@H]4O[C@@H](CO)[C@H](O)[C@H]4O)[C@@H](O[C@@H]4O[C@H](CO)[C@@H](O)[C@H](O)[C@H]4O)[C@H]3O)[C@H](O)C[C@]3(C)C(=CC[C@@H]4[C@@]5(C)CC[C@H](O[C@@H]6O[C@H](CO[C@@H]7OC[C@H](O)[C@H](O)[C@H]7O)[C@@H](O)[C@H](O)[C@H]6O[C@@H]6O[C@H](CO)[C@@H](O)[C@H](O)[C@H]6O)C(C)(C)[C@@H]5CC[C@]43C)[C@@H]2CC1(C)C` (some centres undefined) was tested, and the EC50 was 2830 nM.
